In article PMC4943881 (Biochemistry, 2015):
Where two headings read alike, the source gives them in different places. Blank lines part the entries; values can stand above or below the molecule they belong to. Where a SMILES comes first, the peptide text is derived from it.

Columns and labels:
[1] = molecular target: T1, 2P-ERK2 (active ERK2) (Rattus norvegicus, UniProt P63086); experiment: NMR; format: binding; details: estimated, slow/intermediate exchange prevented accurate determination
[2] = molecular target: T2, 0P-ERK2 (inactive ERK2) (Rattus norvegicus, UniProt P63086); experiment: NMR; format: binding; details: estimated, slow/intermediate exchange prevented accurate determination
In short: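 Unphosphorylated ERK2 from E. coli BL21(DE3), ILV-methyl-labeled in a protonated background, ~0.26 mM in 50 mM Tris pH 7.4, 150 mM NaCl, 5 mM MgSO4, 0.1 mM EDTA, 5 mM DTT, 99% D2O, 2.5% glycerol. AMP-PNP titrated at 0, 0.1, 0.2, 0.3, 1.0, 2.1, 4.2 mM; 5 h 2D TROSY-HMQC per point, 25 °C, 800 MHz; combined methyl CSP (1H, 0.25×13C).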

[3] = test system: Tyr-185 phosphorylated (pY) ERK2; details: formation of the ternary MBP-bound complex of pY ERK2; cited from earlier work
[4] = test system: 2P-p38α; details: cited from earlier work
[5] = molecular target: 0P-p38α; details: read-out: binding affinity of ATP; cited from earlier work
[6] = molecular target: T1, 2P-ERK2 (active ERK2); experiment: NMR; format: binding
[7] = molecular target: T2, 0P-ERK2 (inactive ERK2); experiment: NMR; format: binding
[8] = molecular target: Elk1F peptide DEF-site peptide (Homo sapiens) (UniProt P19419); details: cited from earlier work
[9] = molecular target: 0P-ERK2 mutant that was binding competent only at the DEJL-site; details: full-length Elk1 protein and 0P-ERK2 mutant binding competent only at the DEJL-site; cited from earlier work

- Kd [1]: 200 to 500 µM
- Kd [2]: 200 to 500 µM
Molecule: Nc1ncnc2c1ncn2[C@@H]1O[C@H](COP(=O)(O)OP(=O)(O)NP(=O)(O)O)[C@@H](O)[C@H]1O [AMP-PNP, adenosine 5′-(β,γ-imido)triphosphate]

Molecule: Nc1ncnc2c1ncn2[C@@H]1O[C@H](COP(=O)(O)OP(=O)(O)OP(=O)(O)O)[C@@H](O)[C@H]1O [ATP]
- koff, ATP [3]: 0.5 s⁻¹
- increase in the binding affinity of ATP upon phosphorylation ([4]; 2P-p38α versus 0P-p38α): > 30 fold
- Kd ([4]; read-out: binding affinity of ATP, 2P-p38α): 430 µM
- Kd [5]: > 15000 µM

- Kd [6]: 30 ± 3 µM
- Kd [7]: 10 ± 1 µM
Molecule: CC(C)C[C@H](NC(=O)[C@H](CO)NC(=O)[C@@H]1CCCN1C(=O)[C@H](CO)NC(=O)[C@H](CC(C)C)NC(=O)[C@@H]1CCCN1C(=O)[C@H](CC(C)C)NC(=O)[C@H](CCC(=O)O)NC(=O)[C@H](CC(C)C)NC(=O)[C@H](CC(=O)O)NC(=O)[C@H](CCCNC(=N)N)NC(=O)[C@@H]1CCCN1C(=O)[C@H](CCCCN)NC(=O)[C@H](CCCNC(=N)N)NC(=O)CNC(=O)[C@H](CCCCN)NC(=O)[C@@H](N)CCC(N)=O)C(=O)O [Elk1D] (H-QKGRKPRDLELPLSPSL-OH)

Molecule: ERK2 (2P-ERK2) (from UniProt P63086)
- Kd [8]: 8 µM

Molecule: full-length Elk1 protein: full-length transcription factor Elk1, a substrate of ERK2
- Kd [9]: 5 µM
